From ChEMBL document CHEMBL1135530, “Selective alpha4beta7 integrin antagonists and their potential as antiinflammatory agents” (J Med Chem, 2002)
Peptide text beside a SMILES is read from it.

Tests used:
[1] = biological target: T1, Integrin alpha-4/beta-7 (Homo sapiens, UniProt P13612+P26010); assay: Ability to block the alpha4-beta7 integrin-MAdCAM-1 binding interaction using a protein ELISA format; assay type: protein-complex assay
T1 sequence (P13612 whole entry): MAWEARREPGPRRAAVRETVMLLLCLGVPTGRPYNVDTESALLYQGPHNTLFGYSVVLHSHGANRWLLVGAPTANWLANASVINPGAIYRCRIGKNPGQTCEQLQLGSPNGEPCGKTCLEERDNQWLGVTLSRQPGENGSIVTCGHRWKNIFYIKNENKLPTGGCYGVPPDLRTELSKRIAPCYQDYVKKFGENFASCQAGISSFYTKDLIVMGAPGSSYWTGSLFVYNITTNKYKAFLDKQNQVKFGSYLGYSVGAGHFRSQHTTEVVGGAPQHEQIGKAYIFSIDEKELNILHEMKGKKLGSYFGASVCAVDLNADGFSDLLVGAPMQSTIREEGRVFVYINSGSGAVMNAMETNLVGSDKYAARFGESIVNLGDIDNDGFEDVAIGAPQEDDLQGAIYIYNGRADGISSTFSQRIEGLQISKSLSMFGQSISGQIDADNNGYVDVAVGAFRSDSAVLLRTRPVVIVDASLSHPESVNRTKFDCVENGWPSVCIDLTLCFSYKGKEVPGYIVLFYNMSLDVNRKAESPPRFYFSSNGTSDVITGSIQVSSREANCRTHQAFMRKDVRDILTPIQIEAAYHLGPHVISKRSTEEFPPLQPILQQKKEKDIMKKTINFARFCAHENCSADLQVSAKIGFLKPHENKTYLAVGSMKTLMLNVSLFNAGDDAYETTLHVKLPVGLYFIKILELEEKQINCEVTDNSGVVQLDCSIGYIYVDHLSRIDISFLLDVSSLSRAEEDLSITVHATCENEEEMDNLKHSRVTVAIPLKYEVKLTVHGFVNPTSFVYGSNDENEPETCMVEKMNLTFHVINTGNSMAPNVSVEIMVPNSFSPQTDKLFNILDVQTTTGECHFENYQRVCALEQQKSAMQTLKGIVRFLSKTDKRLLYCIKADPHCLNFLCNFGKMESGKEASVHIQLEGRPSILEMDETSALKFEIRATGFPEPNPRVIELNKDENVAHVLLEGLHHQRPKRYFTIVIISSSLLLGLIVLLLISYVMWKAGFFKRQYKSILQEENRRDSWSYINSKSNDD
T1 sequence (P26010 whole entry): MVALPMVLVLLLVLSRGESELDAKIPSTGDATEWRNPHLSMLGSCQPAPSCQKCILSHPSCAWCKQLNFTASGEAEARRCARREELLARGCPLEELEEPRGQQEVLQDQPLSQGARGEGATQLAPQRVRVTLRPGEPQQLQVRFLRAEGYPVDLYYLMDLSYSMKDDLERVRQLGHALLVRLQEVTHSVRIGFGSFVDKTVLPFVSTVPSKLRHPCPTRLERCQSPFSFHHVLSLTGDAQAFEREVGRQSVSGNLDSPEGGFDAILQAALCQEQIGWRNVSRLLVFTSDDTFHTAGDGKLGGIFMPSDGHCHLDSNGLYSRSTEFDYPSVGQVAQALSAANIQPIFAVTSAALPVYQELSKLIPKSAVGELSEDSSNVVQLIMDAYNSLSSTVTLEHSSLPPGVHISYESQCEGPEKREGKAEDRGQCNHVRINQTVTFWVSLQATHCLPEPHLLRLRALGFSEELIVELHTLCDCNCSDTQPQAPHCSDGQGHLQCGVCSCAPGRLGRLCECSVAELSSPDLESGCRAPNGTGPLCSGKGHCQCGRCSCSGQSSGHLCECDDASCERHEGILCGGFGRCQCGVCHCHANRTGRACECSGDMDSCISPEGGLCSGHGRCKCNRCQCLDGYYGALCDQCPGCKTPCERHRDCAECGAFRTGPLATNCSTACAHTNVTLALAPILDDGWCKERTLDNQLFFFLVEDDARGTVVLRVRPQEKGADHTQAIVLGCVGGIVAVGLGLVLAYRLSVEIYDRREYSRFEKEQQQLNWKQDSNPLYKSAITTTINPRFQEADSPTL
Method in brief: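 Plates coated overnight at 4 °C with anti-human α4 antibody 9F10 (2 µg/mL), blocked in Tris pH 7.5 buffer with 1 mM MnCl2, Tween-20 and 0.5% BSA, then loaded with α4β7 purified from transfected JY cells (2 µg/mL). Compounds (1 nM–200 µM final, triplicate) plus MAdCAM-1-Ig-HRP (1 µg/mL), 2 h room temperature. TMB read at 450 nm; IC50 at half-maximal absorbance.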

[2] = biological target: Integrin alpha-4/beta-1 (Homo sapiens, UniProt P05556+P13612); assay: Inhibitory concentration affording 50% inhibition of alpha4-beta1 integrin binding to VCAM-1, using ELISA assay.; assay type: protein-complex assay
Method in brief: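 α4β1 extracted from Ramos cell membranes (lectin chromatography, gel filtration in 1% octylglucoside), with 1 mM MnCl2 throughout. Wells coated with 4 µg/mL recombinant soluble human VCAM-1 (5 N-terminal Ig domains, from CHO cells) and blocked with 1% BSA. Inhibitor and receptor 2 h at 37 °C in Tris pH 7.4. Bound receptor detected with anti-β1 mAb 2D4.6, then HRP anti-mouse and TMB at 450 nm. IC50 at half-maximal absorbance.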

[3] = Selectivity is the ratio of inhibitory concentrations at alpha4-beta1 integrin to alpha4-beta7 integrin
[4] = biological target: Integrin alpha-5/beta-1 (Homo sapiens, UniProt P05556+P08648); assay: Ability to block the alpha5-beta1 integrin binding to fibronectin; assay type: protein-complex assay
[5] = biological target: Intercellular adhesion molecule (ICAM-1), Integrin alpha-L/beta-2 (Homo sapiens, UniProt P05107+P05362+P20701); assay: Ability to block alphaL-beta2 integrin binding to ICAM-1; assay type: protein-complex assay
[6] = biological target: Integrin alpha-IIb/beta-3 (Homo sapiens, UniProt P05106+P08514); assay: Inhibition of alpha IIb beta3 integrin binding to fibrinogen; assay type: protein-complex assay
[7] = biological target: Integrin alpha-V/beta-3 (Homo sapiens, UniProt P05106+P06756); assay: Ability to block the alphaV-beta3 integrin binding to vitronectin; assay type: protein-complex assay

Integrin alpha-4/beta-1, sequence (P05556 whole entry, one chain of several, the tested form may be a part): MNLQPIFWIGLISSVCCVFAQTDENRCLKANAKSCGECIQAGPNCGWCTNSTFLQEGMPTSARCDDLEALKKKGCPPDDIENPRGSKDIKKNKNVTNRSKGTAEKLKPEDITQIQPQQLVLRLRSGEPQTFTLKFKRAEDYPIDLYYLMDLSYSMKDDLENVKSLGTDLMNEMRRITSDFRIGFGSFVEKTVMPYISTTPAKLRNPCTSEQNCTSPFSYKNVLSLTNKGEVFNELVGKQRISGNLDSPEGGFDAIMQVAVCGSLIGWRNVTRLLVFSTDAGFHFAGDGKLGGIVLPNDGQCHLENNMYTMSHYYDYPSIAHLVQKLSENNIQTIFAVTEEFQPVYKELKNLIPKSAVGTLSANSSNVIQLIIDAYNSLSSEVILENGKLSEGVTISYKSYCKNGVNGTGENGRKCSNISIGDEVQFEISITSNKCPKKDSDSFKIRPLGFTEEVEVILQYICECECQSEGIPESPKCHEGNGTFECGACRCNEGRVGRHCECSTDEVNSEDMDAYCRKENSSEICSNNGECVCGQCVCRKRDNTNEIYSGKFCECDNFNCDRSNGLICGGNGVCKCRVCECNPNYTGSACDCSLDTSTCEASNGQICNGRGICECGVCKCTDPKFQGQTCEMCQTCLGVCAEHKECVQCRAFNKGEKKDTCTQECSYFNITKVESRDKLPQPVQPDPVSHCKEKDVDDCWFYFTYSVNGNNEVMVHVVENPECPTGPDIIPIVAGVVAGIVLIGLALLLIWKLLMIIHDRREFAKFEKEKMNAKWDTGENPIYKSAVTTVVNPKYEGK
Integrin alpha-5/beta-1, sequence (P05556 21-798 limits assumed): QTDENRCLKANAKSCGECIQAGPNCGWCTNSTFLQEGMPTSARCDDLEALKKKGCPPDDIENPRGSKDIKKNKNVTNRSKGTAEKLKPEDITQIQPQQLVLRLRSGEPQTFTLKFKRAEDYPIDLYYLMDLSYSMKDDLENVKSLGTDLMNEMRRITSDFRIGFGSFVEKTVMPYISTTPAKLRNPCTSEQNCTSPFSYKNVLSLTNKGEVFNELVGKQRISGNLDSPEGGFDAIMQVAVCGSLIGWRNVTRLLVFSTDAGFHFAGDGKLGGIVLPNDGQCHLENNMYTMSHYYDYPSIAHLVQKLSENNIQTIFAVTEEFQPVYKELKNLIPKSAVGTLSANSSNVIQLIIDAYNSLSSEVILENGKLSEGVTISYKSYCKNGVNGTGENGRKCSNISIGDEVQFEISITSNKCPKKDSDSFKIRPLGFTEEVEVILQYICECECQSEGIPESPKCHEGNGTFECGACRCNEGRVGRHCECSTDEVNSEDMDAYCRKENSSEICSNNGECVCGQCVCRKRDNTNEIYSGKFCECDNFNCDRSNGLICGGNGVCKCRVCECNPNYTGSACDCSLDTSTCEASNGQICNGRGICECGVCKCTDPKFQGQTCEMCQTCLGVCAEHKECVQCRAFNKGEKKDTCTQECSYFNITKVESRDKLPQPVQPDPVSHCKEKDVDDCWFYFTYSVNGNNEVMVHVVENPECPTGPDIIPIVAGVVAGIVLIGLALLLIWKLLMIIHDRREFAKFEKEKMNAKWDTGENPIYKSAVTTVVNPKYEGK
Integrin alpha-5/beta-1, sequence (P08648 42-894 limits assumed): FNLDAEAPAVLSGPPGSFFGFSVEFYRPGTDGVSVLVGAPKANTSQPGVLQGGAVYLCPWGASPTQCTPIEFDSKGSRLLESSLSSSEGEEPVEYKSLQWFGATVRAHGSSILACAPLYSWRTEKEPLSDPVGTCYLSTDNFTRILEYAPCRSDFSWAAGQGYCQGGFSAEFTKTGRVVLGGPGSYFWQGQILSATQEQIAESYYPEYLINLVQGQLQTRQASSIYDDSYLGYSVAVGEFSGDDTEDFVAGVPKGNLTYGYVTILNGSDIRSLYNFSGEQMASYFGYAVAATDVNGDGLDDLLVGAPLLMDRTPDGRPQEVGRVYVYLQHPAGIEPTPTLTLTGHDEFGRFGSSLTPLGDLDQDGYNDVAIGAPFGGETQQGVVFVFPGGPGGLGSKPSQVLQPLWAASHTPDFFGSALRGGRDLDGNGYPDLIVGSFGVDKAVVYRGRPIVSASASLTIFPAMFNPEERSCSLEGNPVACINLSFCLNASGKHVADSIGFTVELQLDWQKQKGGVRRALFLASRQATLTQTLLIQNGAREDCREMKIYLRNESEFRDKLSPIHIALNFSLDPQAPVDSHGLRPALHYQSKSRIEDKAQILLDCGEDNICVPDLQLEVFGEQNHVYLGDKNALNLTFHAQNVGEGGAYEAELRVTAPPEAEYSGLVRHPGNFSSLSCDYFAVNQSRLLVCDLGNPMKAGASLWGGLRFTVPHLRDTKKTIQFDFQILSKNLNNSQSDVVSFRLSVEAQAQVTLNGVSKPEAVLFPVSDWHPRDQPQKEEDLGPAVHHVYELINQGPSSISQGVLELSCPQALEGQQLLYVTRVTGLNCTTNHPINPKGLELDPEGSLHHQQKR
Integrin alpha-5/beta-1, sequence (P08648 895-1049 limits assumed): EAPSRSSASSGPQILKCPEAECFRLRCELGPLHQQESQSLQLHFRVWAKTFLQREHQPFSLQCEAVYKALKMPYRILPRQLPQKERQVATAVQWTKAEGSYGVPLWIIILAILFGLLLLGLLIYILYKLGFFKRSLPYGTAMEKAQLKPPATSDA
Intercellular adhesion molecule (ICAM-1), Integrin alpha-L/beta-2, sequence (P20701 whole entry): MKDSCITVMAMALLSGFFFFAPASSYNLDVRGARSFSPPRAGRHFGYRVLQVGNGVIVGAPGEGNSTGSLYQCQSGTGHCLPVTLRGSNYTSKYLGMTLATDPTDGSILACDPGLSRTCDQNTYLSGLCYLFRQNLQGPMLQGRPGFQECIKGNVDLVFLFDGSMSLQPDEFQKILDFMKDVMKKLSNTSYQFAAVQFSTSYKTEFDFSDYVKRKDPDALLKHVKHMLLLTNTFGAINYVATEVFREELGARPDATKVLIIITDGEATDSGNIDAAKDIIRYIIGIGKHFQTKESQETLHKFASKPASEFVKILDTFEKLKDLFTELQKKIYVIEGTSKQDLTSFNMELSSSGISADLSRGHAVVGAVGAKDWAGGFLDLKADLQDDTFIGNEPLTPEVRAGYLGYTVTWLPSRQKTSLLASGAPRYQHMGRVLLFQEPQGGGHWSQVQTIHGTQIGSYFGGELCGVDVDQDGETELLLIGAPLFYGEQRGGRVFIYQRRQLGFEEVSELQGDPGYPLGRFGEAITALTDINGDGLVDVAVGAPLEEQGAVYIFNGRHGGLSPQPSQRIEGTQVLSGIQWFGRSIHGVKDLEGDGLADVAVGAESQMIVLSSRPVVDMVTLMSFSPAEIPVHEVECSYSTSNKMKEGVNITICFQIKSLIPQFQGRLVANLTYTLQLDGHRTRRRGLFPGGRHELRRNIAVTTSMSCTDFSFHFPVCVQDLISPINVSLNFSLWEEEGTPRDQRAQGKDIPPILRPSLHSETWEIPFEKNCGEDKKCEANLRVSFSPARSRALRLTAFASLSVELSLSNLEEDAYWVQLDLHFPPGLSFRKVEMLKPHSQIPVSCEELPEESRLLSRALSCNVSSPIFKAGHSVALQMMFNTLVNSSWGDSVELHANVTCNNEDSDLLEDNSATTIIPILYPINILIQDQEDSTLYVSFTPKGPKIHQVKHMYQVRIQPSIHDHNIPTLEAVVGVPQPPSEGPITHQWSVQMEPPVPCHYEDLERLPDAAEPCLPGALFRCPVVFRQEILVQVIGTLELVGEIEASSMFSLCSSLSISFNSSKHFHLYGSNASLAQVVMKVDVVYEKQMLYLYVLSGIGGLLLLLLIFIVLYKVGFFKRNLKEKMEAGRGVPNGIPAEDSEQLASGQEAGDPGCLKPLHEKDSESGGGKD
Intercellular adhesion molecule (ICAM-1), Integrin alpha-L/beta-2, sequence (P05362 whole entry): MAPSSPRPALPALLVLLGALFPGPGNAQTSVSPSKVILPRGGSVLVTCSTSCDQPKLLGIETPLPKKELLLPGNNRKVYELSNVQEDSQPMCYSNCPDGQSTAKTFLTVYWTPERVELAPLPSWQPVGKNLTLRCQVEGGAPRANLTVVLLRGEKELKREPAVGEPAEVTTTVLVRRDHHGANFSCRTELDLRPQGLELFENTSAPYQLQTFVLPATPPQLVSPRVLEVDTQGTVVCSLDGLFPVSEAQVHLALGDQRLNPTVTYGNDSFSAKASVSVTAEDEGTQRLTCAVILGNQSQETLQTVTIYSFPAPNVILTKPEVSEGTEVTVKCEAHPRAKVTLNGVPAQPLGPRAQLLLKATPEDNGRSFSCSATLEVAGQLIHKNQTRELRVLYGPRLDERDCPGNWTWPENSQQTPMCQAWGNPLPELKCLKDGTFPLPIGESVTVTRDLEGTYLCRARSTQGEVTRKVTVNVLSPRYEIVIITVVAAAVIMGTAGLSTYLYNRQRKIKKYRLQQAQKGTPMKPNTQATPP
Intercellular adhesion molecule (ICAM-1), Integrin alpha-L/beta-2, sequence (P05107 whole entry): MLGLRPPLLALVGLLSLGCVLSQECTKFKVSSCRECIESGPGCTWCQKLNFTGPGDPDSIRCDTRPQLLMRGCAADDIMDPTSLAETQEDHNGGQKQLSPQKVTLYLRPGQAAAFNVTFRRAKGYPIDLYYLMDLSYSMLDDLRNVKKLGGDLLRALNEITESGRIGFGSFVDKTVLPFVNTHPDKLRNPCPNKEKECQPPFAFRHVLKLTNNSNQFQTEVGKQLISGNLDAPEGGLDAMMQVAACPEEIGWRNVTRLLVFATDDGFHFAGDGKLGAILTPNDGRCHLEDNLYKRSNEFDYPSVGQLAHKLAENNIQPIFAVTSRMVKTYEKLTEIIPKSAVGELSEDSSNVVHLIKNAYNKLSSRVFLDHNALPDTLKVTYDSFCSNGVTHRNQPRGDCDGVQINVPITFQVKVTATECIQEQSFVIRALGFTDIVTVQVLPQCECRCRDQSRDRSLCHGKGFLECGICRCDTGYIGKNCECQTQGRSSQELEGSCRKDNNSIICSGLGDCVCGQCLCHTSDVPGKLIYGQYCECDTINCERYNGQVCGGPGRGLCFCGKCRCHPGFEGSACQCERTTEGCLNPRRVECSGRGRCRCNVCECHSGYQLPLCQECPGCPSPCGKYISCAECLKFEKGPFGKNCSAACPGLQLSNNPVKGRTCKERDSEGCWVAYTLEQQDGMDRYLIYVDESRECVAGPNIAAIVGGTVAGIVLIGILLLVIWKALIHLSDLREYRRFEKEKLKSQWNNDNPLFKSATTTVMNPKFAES

## CC(C)C[C@H]1NC(=O)[C@H]([C@H](C)O)NC(=O)[C@@H](CC(=O)O)NC(=O)[C@@H](CO)NC(=O)[C@@H](CCCN=C(N)N)NC(=O)[C@H](N)CSSC[C@H](C(N)=O)NC1=O
[1]
  IC50: 43 µM
[2]
  IC50: > 100 µM
[3]
  Ratio: > 2.3

## CC(C)C[C@H]1NC(=O)[C@@H]([C@@H](C)O)NC(=O)[C@@H](CC(=O)O)NC(=O)[C@H](CO)NC(=O)[C@@H](CCCN=C(N)N)NC(=O)[C@H](N)CSSC[C@H](C(N)=O)NC1=O
[1]
  IC50: 7.9 µM
[2]
  IC50: 20 µM
[3]
  Ratio: 2.5

## CC(C)C[C@H]1NC(=O)[C@H]([C@@H](C)O)NC(=O)[C@@H](CC(=O)O)NC(=O)[C@H](CO)NC(=O)[C@@H](CCCCN)NC(=O)[C@H](N)CSSC[C@H](C(N)=O)NC1=O
[3]
  Ratio: 6

## CC(C)C[C@H]1NC(=O)[C@H]([C@@H](C)O)NC(=O)[C@@H](CC(N)=O)NC(=O)[C@H](CO)NC(=O)[C@@H](CCCN=C(N)N)NC(=O)[C@H](N)CSSC[C@H](C(N)=O)NC1=O
[3]
  Ratio: 0.5

## CC(C)C[C@@H]1NC(=O)[C@H]([C@@H](C)O)NC(=O)[C@H](CC(=O)O)NC(=O)[C@H](CO)NC(=O)[C@H](CCCN=C(N)N)NC(=O)[C@@H](N)CSSC[C@@H](C(=O)NCC(=O)N[C@@H](CCC(=O)O)C(N)=O)NC1=O (HELM PEPTIDE1{C.R.S.D.T.L.C.G.E.[am]}$PEPTIDE1,PEPTIDE1,1:R3-7:R3$$$V2.0)
[1]
  IC50: 0.03 µM
[4]
  IC50: 6.1 µM
[2]
  IC50: 1.1 µM
[5]
  IC50: > 100 µM
[6]
  IC50: > 25 µM
[7]
  IC50: 1 µM

## CC(C)[C@H]1NC(=O)[C@H]([C@@H](C)O)NC(=O)[C@@H](CC(=O)O)NC(=O)[C@H](CO)NC(=O)[C@@H](CCCN=C(N)N)NC(=O)[C@H](N)CSSC[C@H](C(N)=O)NC1=O
[3]
  Ratio: 13.1

## CC(C)C[C@H]1NC(=O)[C@H](C(C)C)NC(=O)[C@@H](CC(=O)O)NC(=O)[C@H](CO)NC(=O)[C@@H](CCCN=C(N)N)NC(=O)[C@H](N)CSSC[C@H](C(N)=O)NC1=O
[3]
  Ratio: 15.5

## CC(C)C[C@H]1NC(=O)[C@H]([C@@H](C)O)NC(=O)[C@@H](CC(=O)O)NC(=O)[C@H](CO)NC(=O)[C@@H](CCCN=C(N)N)NC(=O)[C@H](N)CSSC[C@H](C(N)=O)NC1=O
[3]
  Ratio: 35

## C[C@@H](O)[C@@H]1NC(=O)[C@@H](CC(=O)O)NC(=O)[C@H](CO)NC(=O)[C@@H](CCCN=C(N)N)NC(=O)[C@H](N)CSSC[C@H](C(N)=O)NC(=O)CNC1=O
[3]
  Ratio: > 9

## CC[C@H](C)[C@H]1NC(=O)[C@H]([C@@H](C)O)NC(=O)[C@@H](CC(=O)O)NC(=O)[C@H](CO)NC(=O)[C@@H](CCCN=C(N)N)NC(=O)[C@H](N)CSSC[C@H](C(N)=O)NC1=O
[3]
  Ratio: 14

## CSCC[C@@H]1NC(=O)[C@@H](CCCN=C(N)N)NC(=O)[C@H](N)CSSC[C@H](C(N)=O)NC(=O)[C@@H](CC(C)C)NC(=O)[C@H]([C@@H](C)O)NC(=O)[C@@H](CC(=O)O)NC1=O
[3]
  Ratio: 1.5
